Source: ChEMBL document CHEMBL1212874, “Natural and semisynthetic azaphilones as a new scaffold for Hsp90 inhibitors” (Bioorg Med Chem, 2010)
The source made the active and inactive calls. The calls are words filed in the database; no cut-off is given here.

Tests used:
NCI-H460 = test: Antiproliferative activity against human NCI-H460 cells after 72 hrs; format: functional, cell-based; conditions: NCI-H460, 72 h
A-431 = test: Antiproliferative activity against human A431 cells after 72 hrs; format: functional, cell-based; conditions: A-431, 72 h
[1] = Antiproliferative activity against human JR8 cells after 72 hrs; format: functional, cell-based; conditions: JR8, 72 h
IGROV-1 [2] = test: Antiproliferative activity against human IGROV1 cells after 72 hrs; format: functional, cell-based; conditions: IGROV-1, 72 h
[3] = Inhibition of yeast full-length recombinant HSP90 ATPase activity expressed in Escherichia coli strain BL21(DE3) assessed as inorganic phosphate release after 3 hrs; design: species or system Saccharomyces cerevisiae
[4] = Binding affinity to HSP90 after 4 hrs by fluorescence polarization assay
Heat shock protein HSP90 [5] = biological target: T1, Heat shock protein HSP90 (Homo sapiens, UniProt P07900+P08238); test: Inhibition of HSP90 in human A431 cells assessed as down-regulation of EGFR protein at IC80 concentration after 24 hrs by immunoblotting; format: cell-based; conditions: A-431
Summary of the method: (§1)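 Cells seeded at 100,000 cells/mL, treated 24 h later for 24 h at the equitoxic IC80 concentration given per compound and cell line. Whole-cell extracts (40 µg) run on SDS-PAGE and immunoblotted. Actin was the loading control, and tubulin the loading control for EGFR.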

Heat shock protein HSP90 [6] = biological target: T1, Heat shock protein HSP90; test: Inhibition of HSP90 in human JR8 cells assessed as down-regulation of Raf-1 protein at IC80 concentration after 24 hrs by immunoblotting; format: cell-based; summary of the method: as §1
Heat shock protein HSP90 [7] = biological target: T1, Heat shock protein HSP90; test: Inhibition of HSP90 in human JR8 cells assessed as down-regulation of survivin protein at IC80 concentration after 24 hrs by immunoblotting; format: cell-based; summary of the method: as §1
Heat shock protein HSP90 [8] = biological target: T1, Heat shock protein HSP90; test: Inhibition of HSP90 in human JR8 cells assessed as down-regulation of Cdk4 protein at IC80 concentration after 24 hrs by immunoblotting; format: cell-based; summary of the method: as §1
Heat shock protein HSP90 [9] = biological target: T1, Heat shock protein HSP90; test: Inhibition of HSP90 in human JR8 cells assessed as down-regulation of Akt protein at IC80 concentration after 24 hrs by immunoblotting; format: cell-based; summary of the method: as §1
Heat shock protein HSP90 [10] = biological target: T1, Heat shock protein HSP90; test: Inhibition of HSP90 in human JR8 cells assessed as down-regulation of EGFR protein at IC80 concentration after 24 hrs by immunoblotting; format: cell-based; summary of the method: as §1
Heat shock protein HSP90 [11] = biological target: T1, Heat shock protein HSP90; test: Inhibition of HSP90 in human IGROV1 cells assessed as down-regulation of Raf-1 protein at IC80 concentration after 24 hrs by immunoblotting; format: cell-based; conditions: IGROV-1; summary of the method: as §1
Heat shock protein HSP90 [12] = biological target: T1, Heat shock protein HSP90; test: Inhibition of HSP90 in human IGROV1 cells assessed as down-regulation of Akt protein at IC80 concentration after 24 hrs by immunoblotting; format: cell-based; conditions: IGROV-1; summary of the method: as §1
Heat shock protein HSP90 [13] = biological target: T1, Heat shock protein HSP90; test: Inhibition of HSP90 in human A431 cells assessed as reduction of Raf-1/Hsp90 precipitation at IC80 concentration after 4 hrs by co-immunoprecipitation analysis; format: cell-based; conditions: A-431
[14] = Antiproliferative activity against human STO cells after 72 hrs; format: functional, cell-based
Summary of the method: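 Cells seeded 24 h before, then exposed to compound for 72 h (about three doublings in controls), in medium with 10% heat-inactivated FBS at 37 °C. Compound dissolved fresh in DMSO and diluted in medium. Adherent cells trypsinized and counted electronically. IC50 is the concentration giving 50% growth inhibition, read from dose–response curves.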

Heat shock protein HSP90 [15] = biological target: T1, Heat shock protein HSP90; test: Inhibition of HSP90 in human A431 cells assessed as down-regulation of Akt protein after 24 hrs by immunoblotting; format: cell-based; conditions: a-431; summary of the method: as §1
Heat shock protein HSP90 [16] = biological target: T1, Heat shock protein HSP90; test: Inhibition of HSP90 in human A431 cells assessed as down-regulation of EGFR protein after 24 hrs by immunoblotting; format: cell-based; conditions: a-431; summary of the method: as §1
Heat shock protein HSP90 [17] = biological target: T1, Heat shock protein HSP90; test: Inhibition of HSP90 in human A431 cells assessed as down-regulation of Cdk4 protein after 24 hrs by immunoblotting; format: cell-based; conditions: a-431; summary of the method: as §1
Heat shock protein HSP90 [18] = biological target: T1, Heat shock protein HSP90; test: Inhibition of HSP90 in human A431 cells assessed as down-regulation of survivin protein after 24 hrs by immunoblotting; format: cell-based; conditions: a-431; summary of the method: as §1
Heat shock protein HSP90 [19] = biological target: T1, Heat shock protein HSP90; test: Inhibition of HSP90 in human A431 cells assessed as down-regulation of Raf-1 protein at IC80 concentration after 24 hrs by immunoblotting; format: cell-based; conditions: A-431; summary of the method: as §1
Heat shock protein HSP90 [20] = biological target: T1, Heat shock protein HSP90; test: Inhibition of HSP90 in human A431 cells assessed as down-regulation of survivin protein at IC80 concentration after 24 hrs by immunoblotting; format: cell-based; conditions: A-431; summary of the method: as §1
Heat shock protein HSP90 [21] = biological target: T1, Heat shock protein HSP90; test: Inhibition of HSP90 in human A431 cells assessed as down-regulation of Cdk4 protein at IC80 concentration after 24 hrs by immunoblotting; format: cell-based; conditions: A-431; summary of the method: as §1
Heat shock protein HSP90 [22] = biological target: T1, Heat shock protein HSP90; test: Inhibition of HSP90 in human A431 cells assessed as down-regulation of Akt protein at IC80 concentration after 24 hrs by immunoblotting; format: cell-based; conditions: A-431; summary of the method: as §1
Heat shock protein HSP90 [23] = biological target: T1, Heat shock protein HSP90; test: Inhibition of HSP90 in human IGROV1 cells assessed as down-regulation of survivin protein at IC80 concentration after 24 hrs by immunoblotting; format: cell-based; conditions: IGROV-1; summary of the method: as §1
Heat shock protein HSP90 [24] = biological target: T1, Heat shock protein HSP90; test: Inhibition of HSP90 in human IGROV1 cells assessed as down-regulation of Cdk4 protein at IC80 concentration after 24 hrs by immunoblotting; format: cell-based; conditions: IGROV-1; summary of the method: as §1
Heat shock protein HSP90 [25] = biological target: T1, Heat shock protein HSP90; test: Inhibition of HSP90 in human A431 cells expressing p53 mutant assessed as down-regulation of p53 protein at IC80 concentration after 24 hrs by immunoblotting; format: cell-based; conditions: A-431; summary of the method: as §1
Heat shock protein HSP90 [26] = biological target: T1, Heat shock protein HSP90; test: Inhibition of HSP90 in human A431 cells assessed as up-regulation of HSP70 protein at IC80 concentration after 24 hrs by immunoblotting; format: cell-based; conditions: A-431; summary of the method: as §1
Heat shock protein HSP90 [27] = biological target: T1, Heat shock protein HSP90; test: Inhibition of HSP90 in human A431 cells assessed as reduction of Hsp70/Hsp90 precipitation at IC80 concentration after 4 hrs by co-immunoprecipitation analysis; format: cell-based; conditions: A-431
IGROV-1 [28] = test: Induction of apoptosis in human IGROV1 cells assessed as PARP1 cleavage at 11 uM after 48 hrs by Western blotting; format: functional, cell-based
Summary of the method: (§2)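 IGROV-1 cells treated with 11 µM compound for 24 or 48 h. Cells rinsed with ice-cold PBS containing 0.1 mM orthovanadate and lysed in hot sample buffer. 40 µg of total extract run on SDS-PAGE and blotted onto nitrocellulose. Probed for cleaved caspase-3 and PARP-1.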

IGROV-1 [29] = test: Induction of apoptosis in human IGROV1 cells assessed as activation of caspase 3 at 11 uM after 48 hrs by Western blotting; format: functional, cell-based; summary of the method: as §2
IGROV-1 [30] = test: Antitumor activity against human IGROV1 cells xenografted in athymic Swiss nude mouse assessed as increase of mouse survival at 25 mg/kg, ip administered qd for 4 days/week for 2 weeks; format: functional, organism-based; design: dose 25 mg/kg
Summary of the method: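 Female athymic Swiss nude mice, 8–10 weeks old. IGROV-1 ovarian carcinoma was serially passaged ip as ascites, and 2.5 × 10^6 cells in 0.2 mL saline were injected ip. Dosing ip at 25 mg/kg daily, 4 days/week for 2 weeks, began the day after implant. End point was median survival time, reported as T/C% (treated/control MST × 100).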

[31] = Binding affinity to HSP90 by surface plasmon resonance analysis
Heat shock protein HSP90 [32] = biological target: T1, Heat shock protein HSP90; test: Inhibition of HSP90 in human A431 cells assessed as reduction of Raf-1/Hsp90 precipitation at 11 uM after 4 hrs by co-immunoprecipitation analysis; conditions: A-431
Heat shock protein HSP90 [33] = biological target: T1, Heat shock protein HSP90; test: Inhibition of HSP90 in human A431 cells assessed as reduction of Hsp70/Hsp90 precipitation at 11 uM after 4 hrs by co-immunoprecipitation analysis; conditions: A-431

## CCC(C)/C=C/C=C/C=C/C(=O)/C=C(\O)C1=C2C=C(CC(O)CO)/C(=C/NCc3ccccc3)C(=O)[C@]2(C)OC1=O (some centres undefined)
NCI-H460
  IC50: 4.3 µM
A-431
  IC50: 0.3 µM
  IC80: 2.7 µM
[1]
  IC50: 4.8 µM
  IC80: 10.7 µM
IGROV-1 [2]
  IC50: 0.2 µM
  IC80: 2.3 µM
[3]
  IC50: 5.75 µM
[4]
  IC50: 27.7 µM
Heat shock protein HSP90 [5]
  inhibition: Active
Heat shock protein HSP90 [6]
  Raf-1 protein down-regulation: Active
Heat shock protein HSP90 [7]
  inhibition: Active
Heat shock protein HSP90 [8]
  inhibition: Active
Heat shock protein HSP90 [9]
  inhibition: Active
Heat shock protein HSP90 [10]
  inhibition: Active
Heat shock protein HSP90 [11]
  inhibition: Active
Heat shock protein HSP90 [12]
  inhibition: Active
Heat shock protein HSP90 [13]
  inhibition: Active
[14]
  IC50: 3.57 µM
  IC80: 11.6 µM
Heat shock protein HSP90 [15]
  EC50: 8.93 µM
Heat shock protein HSP90 [16]
  EC50: 3.57 µM
Heat shock protein HSP90 [17]
  EC50: 4.93 µM
Heat shock protein HSP90 [18]
  EC50: 2.32 µM

## CCC(C)/C=C/C=C/C=C/C(=O)/C=C(\O)C1=C2C=C3CC(CO)OC=C3C(=O)[C@]2(C)OC1=O (some centres undefined) [BULGARIALACTONE B]
NCI-H460
  IC50: 50 µM
A-431
  IC50: 5.53 µM
  IC80: 11 µM
[1]
  IC50: 6.42 µM
IGROV-1 [2]
  IC50: 4.65 µM
[3]
  IC50: 9.87 µM
[4]
  IC50: 61.7 µM
Heat shock protein HSP90 [19]
  inhibition: Active
Heat shock protein HSP90 [20]
  inhibition: Active
Heat shock protein HSP90 [21]
  inhibition: Active
Heat shock protein HSP90 [22]
  inhibition: Active
Heat shock protein HSP90 [5]
  inhibition: Active
Heat shock protein HSP90 [6]
  Raf-1 protein down-regulation: Active
Heat shock protein HSP90 [7]
  inhibition: Active
Heat shock protein HSP90 [8]
  inhibition: Active
Heat shock protein HSP90 [9]
  inhibition: Active
Heat shock protein HSP90 [10]
  inhibition: Active
Heat shock protein HSP90 [11]
  inhibition: Active
Heat shock protein HSP90 [23]
  inhibition: Active
Heat shock protein HSP90 [24]
  inhibition: Active
Heat shock protein HSP90 [12]
  inhibition: Active
Heat shock protein HSP90 [25]
  inhibition: Active
Heat shock protein HSP90 [26]
  inhibition: inactive
Heat shock protein HSP90 [13]
  inhibition: Active
Heat shock protein HSP90 [27]
  inhibition: Active
IGROV-1 [28]
  inhibition: Active
IGROV-1 [29]
  inhibition: Active
IGROV-1 [30]
  Activity: Active
Heat shock protein HSP90 [15]
  EC50: 16.8 µM
Heat shock protein HSP90 [16]
  EC50: 11 µM
Heat shock protein HSP90 [17]
  EC50: 8.49 µM
Heat shock protein HSP90 [18]
  EC50: 11 µM
[31]
  Kd: 0.0013 µM
Heat shock protein HSP90 [32]
  inhibition: Active
Heat shock protein HSP90 [33]
  inhibition: Active
